Experiment [1] deals with Canis familiaris. As to the kind of experiment: Emetic activity in sc dosed dogs assessed as frequency of vomiting for 1 hr. To be noted: Canis lupus familiaris. In kind it is functional. In outline: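 At least five dogs per compound were dosed sc, with doses spaced at 0.3 log intervals. Vomiting frequency was recorded over 1 h.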
A short description of experiment [2]: Induction of pecking activity in pigeons assessed as counts for 1 hr. To be noted: Columbidae. In kind it is functional. In outline: (§1)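 Pigeons were dosed im, with doses spaced at 0.3 log intervals, and pecks were counted over 1 h. Pecking after 1.63 µmol apomorphine hydrochloride was taken as the 100% response.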
In experiment [3] the test system is Rattus norvegicus. As to the kind of experiment: Dopaminergic activity in Sprague-Dawley rat assessed as stereotyped behavior characterized by continous sniffing up to 25 ug administered into caudate-putamen. It counts as functional, organism-based. In outline: (§2)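 Male Sprague-Dawley rats (250 ± 26 g) had guide cannulae implanted for bilateral injection into caudate-putamen and nucleus accumbens, and were used 10–14 days later. Nialamide 100 mg/kg ip was given 2 h before. Drug in N2-bubbled water (minimal DMF if needed), 1–2 µL over 60 s. Hyperactivity was read as photocell counts/5 min, stereotypy was scored, and cannula sites were checked histologically.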

For experiment [4], the system named is Canis familiaris. As to the kind of experiment: Emetic activity in sc dosed dogs assessed as frequency of vomiting for 1 hr relative to apomorphine. It counts as functional, Canis lupus familiaris.
Experiment [5] deals with Rattus norvegicus. As to the kind of experiment: Dopaminergic activity in Sprague-Dawley rat assessed as stereotypic behavior administered into caudate-putamen measured up to 25 ug from 5 to 15 mins to persisted up to 3 hrs. In kind it is functional, organism-based. In outline: as §2
The subject of experiment [6] is Rattus norvegicus. As to the kind of experiment: Dopaminergic activity in Sprague-Dawley rat assessed as stereotyped behavior characterized by continous sniffing up to 12.5 to 50 ug administered into nucleus accumbens. In kind it is functional, organism-based. In outline:
as §2

Another experiment deals with Felis catus. As to the kind of experiment: Inhibition of electrical-stimulation of postganglionic cardioaccelerator nerve in iv dosed cat. In kind it is functional. The following applies: read-out: ID50 (the source's name). In outline: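 Cats were anaesthetised with sodium pentobarbital 30 mg/kg and ventilated. The right postganglionic cardioaccelerator nerves were stimulated with bipolar electrodes (2 Hz, 5 ms pulses, supramaximal voltage, 20–30 s trains), and heart rate was read by cardiotachometer. Doses were spaced at 0.48 log intervals, and the dose inhibiting positive chronotropic responses by 50% was calculated.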

For experiment [7], the system named is Rattus norvegicus. Nature of the experiment: Dopaminergic activity in Sprague-Dawley rat assessed as hyperactivity up to 25 ug administered into caudate-putamen. In kind it is functional, organism-based. In outline:
as §2

The subject of experiment [8] is Rattus norvegicus. Nature of the experiment: Dopaminergic activity in Sprague-Dawley rat assessed as hyperactivity behavior administered into nucleus caudate-putamen measured up to 25 ug from 30 to 45 mins to persisted up to 3 hrs. It counts as functional, organism-based. In outline:
as §2

Experiment [9] concerns Mus musculus. As to the kind of experiment: Dopaminergic activity in albino mouse assessed as stereotyped behavior characterized by sniffing and biting at up to 10 mg/kg, sc. In kind it is functional, organism-based. Also on record: dose 10 mg/kg. In outline: (§3)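 Male albino mice (20–25 g, N = 10) were dosed sc in water containing 0.1% sodium metabisulfite and scored for stereotyped sniffing and biting. Dose range runs from the threshold dose to the dose giving maximal response, in mg/kg sc.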

The test system of experiment [10] is Mus musculus. Nature of the experiment: Dopaminergic activity in albino mouse assessed as induction of ipsilateral circling behavior up to 10 mg/kg, sc. Also on record: dose 10 mg/kg. It counts as functional, organism-based. In outline: (§4)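 Male albino mice (30–35 g) received a unilateral caudate-putamen electrolesion (1.5 mA, 15 s) and 14 days of recovery. Only mice circling ≥7 ipsilateral revolutions/2 min after apomorphine HCl 1.0 mg/kg sc were kept, with a further 7 days of recovery. After sc dosing, complete revolutions in one direction were counted manually. Lesion sites were verified afterwards.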

Experiment [11] relates to Rattus norvegicus. Nature of the experiment: Dopaminergic activity in Sprague-Dawley rat assessed as stereotyped behavior characterized by sniffing and biting at 1 to 10 mg/kg, sc. It counts as functional, organism-based. In outline: (§5)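 Male Sprague-Dawley rats, groups of 10, were dosed sc in distilled water with 0.1% sodium metabisulfite, with solvent controls. Stereotyped sniffing and biting were scored as for intracerebral tests at 21 ± 2 °C between 08:00 and 18:00 h. Dose range runs from the threshold dose to the dose giving maximal response, in mg/kg sc.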

Experiment [12] has as its system Mus musculus. Nature of the experiment: Dopaminergic activity in albino mouse assessed as induction of climbing behavior up to 10 mg/kg, sc. It counts as functional, organism-based. Also on record: dose 10 mg/kg. In outline:
(§6)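 Male albino mice (20–25 g, N = 10) were dosed sc in water with 0.1% sodium metabisulfite and placed in wire-mesh-lined cages. A mouse counted as climbing when holding the wire with all four paws. Measures: climbing index (% time climbing in the 30 min after the first climb) and maximum single-climb time. Doses run from threshold to maximal response.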

In experiment [13] the test system is Rattus norvegicus. As to the kind of experiment: Dopaminergic activity in Sprague-Dawley rat assessed as hyperactivity up to 6.25 to 50 ug administered into nucleus accumbens. In kind it is functional, organism-based. In outline: as §2
For experiment [14], the system named is Rattus norvegicus. As to the kind of experiment: Dopaminergic activity in Sprague-Dawley rat assessed as stereotyped behavior characterized by sniffing and biting at 0.5 to 2 mg/kg, sc. In kind it is functional, organism-based. In outline: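 Male Sprague-Dawley rats in groups of 10 received agents sc, dissolved in distilled water containing 0.1% sodium metabisulfite, and were scored for stereotyped sniffing and biting. Testing ran 08:00-18:00 h in sound-proofed rooms at 21 ± 2 °C. The reported range runs from the threshold dose to the dose producing the maximum attainable response, in mg/kg sc.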

The test system of experiment [15] is Mus musculus. As to the kind of experiment: Dopaminergic activity in albino mouse assessed as induction of ipsilateral circling behavior at 0.25 to 1 mg/kg, sc. In kind it is functional, organism-based. In outline: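 Mice received a unilateral caudate-putamen electrolesion (1.5 mA, 15 s). After 14 days they were screened with apomorphine HCl 1.0 mg/kg sc, and animals circling ≥7 ipsilateral revolutions/2 min were kept. After 7 days' recovery, agents were given sc and complete one-direction revolutions were counted manually. Lesion sites were verified histologically. Range given is threshold to maximal dose.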

The subject of experiment [16] is Mus musculus. As to the kind of experiment: Dopaminergic activity in albino mouse assessed as induction of climbing behavior at 0.5 to 1.5 mg/kg, sc. In kind it is functional, organism-based. In outline: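 Male albino mice (20-25 g, N = 10) received agents sc in water with 0.1% sodium metabisulfite. They were placed in perspex cages lined with wire mesh and counted as climbing when holding the wire with all four paws. Read-outs were climbing index (% time climbing in the 30 min after the first climb) and maximum single-climb time. Range given is threshold to maximal dose.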

Experiment [17] relates to Mus musculus. Nature of the experiment: Dopaminergic activity in albino mouse assessed as stereotyped behavior characterized by sniffing and biting at 1.5 to 4 mg/kg, sc. It counts as functional, organism-based.
Experiment [18] deals with Rattus norvegicus. Nature of the experiment: Dopaminergic activity in Sprague-Dawley rat assessed as hyperactivity behavior administered into nucleus caudate-putamen measured up to 25 ug from 30 to 45 mins to persisted up to 5 to 6 hrs. In kind it is functional, organism-based. In outline: as §2
Experiment [19] has as its system Rattus norvegicus. Nature of the experiment: Dopaminergic activity in Sprague-Dawley rat assessed as stereotypic behavior administered into caudate-putamen measured up to 25 ug from 5 to 15 mins to persisted up to 5 to 6 hrs. It counts as functional, organism-based. In outline:
as §2

For experiment [20], the system named is Rattus norvegicus. Nature of the experiment: Dopaminergic activity in Sprague-Dawley rat assessed as biting behavior up to 50 ug administered into nucleus accumbens. In kind it is functional, organism-based. In outline: as §2
Experiment [21] can be described thus: Induction of pecking activity in pigeons assessed as counts for 1 hr relative to apomorphine. In kind it is functional, Columbidae. In outline: as §1
Experiment [22] deals with Mus musculus. As to the kind of experiment: Dopaminergic activity in albino mouse assessed as induction of climbing behavior at 0.025 to 1 mg/kg, sc. In kind it is functional, organism-based. In outline:
as §6

Experiment [23] deals with Mus musculus. As to the kind of experiment: Dopaminergic activity in albino mouse assessed as induction of ipsilateral circling behavior at 0.5 to 2 mg/kg, sc. In kind it is functional, organism-based. In outline: as §4
The test system of experiment [24] is Mus musculus. As to the kind of experiment: Dopaminergic activity in albino mouse assessed as induction of climbing behavior at 0.025 to 1 mg/kg, sc after 120 mins. It counts as functional, organism-based. In outline:
as §6

Experiment [25] relates to Mus musculus. Nature of the experiment: Dopaminergic activity in albino mouse assessed as stereotyped behavior characterized by sniffing and biting at 1 to 2 mg/kg, sc. It counts as functional, organism-based. In outline: as §3
The test system of experiment [26] is Rattus norvegicus. As to the kind of experiment: Dopaminergic activity in Sprague-Dawley rat assessed as stereotyped behavior characterized by sniffing and biting at 0.025 to 0.05 mg/kg, sc. In kind it is functional, organism-based. In outline: as §5
Experiment [27] has as its system Mus musculus. Nature of the experiment: Dopaminergic activity in albino mouse assessed as induction of ipsilateral circling behavior at 0.5 to 2 mg/kg, sc after 120 mins. In kind it is functional, organism-based. In outline: as §4
Experiment [28] concerns Mus musculus. Nature of the experiment: Dopaminergic activity in sc dosed albino mouse assessed as induction of ipsilateral circling behavior. It counts as functional, organism-based. In outline: as §4

Molecules are shown by their SMILES. Counter-ions that a name gives are not always drawn. Active and inactive are the calls of the source.

With `CN1CCc2cccc3c2[C@H]1Cc1ccc(O)c(O)c1-3` [APOMORPHINE HYDROCHLORIDE], the results for the ED50 (in the experiment on Canis familiaris [1]; in [2]) were 0.14 µmol/kg and 0.77 µmol/kg, respectively.

`Oc1ccc2c(c1O)CC[C@H]1NCCC[C@H]21` (relative stereo): the outcome in the experiment with Rattus norvegicus [3], in the experiment on Rattus norvegicus [5], with Rattus norvegicus [7], in the experiment on Rattus norvegicus [8] and in the experiment with Rattus norvegicus [11] was Active. In the experiment on Canis familiaris [4], the “fold change (FC)” value is reported as 4.5. Also, the result in the experiment with Rattus norvegicus [6], in the experiment on Mus musculus [9], in the experiment on Mus musculus [10], with Mus musculus [12] and in the experiment on Rattus norvegicus [13] was inactive. Further, the ED50 in the experiment on Felis catus was found to be 0.0007 µmol/kg.

On to `CN1CCc2cccc3c2[C@H]1Cc1ccc(O)c(O)c1-3`, for which the result in the experiment on Rattus norvegicus [14], in the experiment on Mus musculus [15], with Mus musculus [16] and in the experiment on Mus musculus [17] was Active.

For the compound `NCCc1ccc(O)c(O)c1`, the outcome in the experiment with Rattus norvegicus [18], in the experiment with Rattus norvegicus [19], in the experiment on Rattus norvegicus [6] and with Rattus norvegicus [13] was Active. In the experiment on Rattus norvegicus [20], the outcome was inactive.

`CCN1CCC[C@@H]2c3ccc(O)c(O)c3CC[C@H]21` (relative stereo): the outcome in the experiment on Rattus norvegicus [3], in the experiment with Rattus norvegicus [18], in the experiment with Mus musculus [22], in the experiment on Rattus norvegicus [19], in the experiment on Mus musculus [23] and with Mus musculus [24] was Active. Besides, the result with Rattus norvegicus [7], with Mus musculus [25], with Rattus norvegicus [26], with Mus musculus [27] and in the experiment on Rattus norvegicus [20] was Active. Also, the “fold change (FC)” value in experiment [21] worked out at 0.39; in the experiment with Canis familiaris [4], 4.9. The ED50 with Felis catus was determined as 0.0005 µmol/kg. The Activity entry in the experiment on Mus musculus [28] is “Dose-dependent effect”. For the same compound, the result with Rattus norvegicus [13] was inactive.

The record behind these values is ChEMBL document CHEMBL3228001, “Rigid congeners of dopamine based on octahydrobenzo[f]quinoline: peripheral and central effects” (1979).
